Calls of active or inactive are those of the source. The calls are words filed in the database; no cut-off is given here.
Legend:
[1] = target: T1, Protein deacetylase HDAC6 (Mus musculus) (UniProt Q9Z2V5); assay: Inhibition of mouse HDAC6 expressed in 293T cells at 100 uM using Ac-KGLGK(Ac)-MCA as substrate measured after 30 mins by fluorescence assay relative to control
T1 sequence (whole entry): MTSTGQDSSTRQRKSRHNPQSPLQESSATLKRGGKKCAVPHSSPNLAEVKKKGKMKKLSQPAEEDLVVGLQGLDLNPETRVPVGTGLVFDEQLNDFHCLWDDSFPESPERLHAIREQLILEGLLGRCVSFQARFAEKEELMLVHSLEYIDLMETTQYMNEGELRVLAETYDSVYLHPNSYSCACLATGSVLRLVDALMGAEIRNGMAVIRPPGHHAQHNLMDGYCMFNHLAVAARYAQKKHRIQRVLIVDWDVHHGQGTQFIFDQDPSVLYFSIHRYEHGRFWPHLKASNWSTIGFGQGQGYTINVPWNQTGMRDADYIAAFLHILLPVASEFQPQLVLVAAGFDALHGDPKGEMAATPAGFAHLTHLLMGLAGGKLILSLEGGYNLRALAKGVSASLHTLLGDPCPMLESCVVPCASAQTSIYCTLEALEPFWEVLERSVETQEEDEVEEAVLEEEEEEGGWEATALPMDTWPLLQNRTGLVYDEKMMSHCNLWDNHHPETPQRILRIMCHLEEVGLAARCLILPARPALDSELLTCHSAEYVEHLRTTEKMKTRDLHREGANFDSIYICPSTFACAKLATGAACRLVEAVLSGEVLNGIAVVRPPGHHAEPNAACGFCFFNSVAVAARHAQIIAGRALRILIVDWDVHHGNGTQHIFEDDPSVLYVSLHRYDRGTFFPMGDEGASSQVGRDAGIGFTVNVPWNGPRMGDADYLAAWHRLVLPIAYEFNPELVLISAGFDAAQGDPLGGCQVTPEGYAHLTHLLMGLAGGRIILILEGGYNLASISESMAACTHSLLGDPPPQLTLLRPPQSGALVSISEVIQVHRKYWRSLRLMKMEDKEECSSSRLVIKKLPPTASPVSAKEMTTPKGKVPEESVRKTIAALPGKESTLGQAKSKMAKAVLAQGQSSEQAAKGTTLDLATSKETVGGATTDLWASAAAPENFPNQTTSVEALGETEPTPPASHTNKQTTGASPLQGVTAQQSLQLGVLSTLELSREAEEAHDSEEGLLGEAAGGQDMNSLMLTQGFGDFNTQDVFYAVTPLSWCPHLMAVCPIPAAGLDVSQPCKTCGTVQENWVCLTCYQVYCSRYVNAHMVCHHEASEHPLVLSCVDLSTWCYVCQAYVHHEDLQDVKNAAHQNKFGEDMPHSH

[2] = Substrate activity at PYSOCA in human CMEC/D3 cells assessed as transporter-mediated drug uptake clearance assessed per mg protein at 37degC; assay type: ADME, cell-based
Method in brief: (§1)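 Uptake by hCMEC/D3 cells followed over time at 37 °C or 4 °C. Clearance was calculated from the initial linear slope, expressed per mg protein. Mean ± S.E., n = 4.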

[3] = Substrate activity at PYSOCA in human CMEC/D3 cells assessed as transporter-mediated drug uptake clearance assessed per mg protein at 4degC measured after 30 mins; assay type: ADME, cell-based; conditions: 0.5 h; method in brief: as §1
[4] = Substrate activity at PYSOCA in human CMEC/D3 cells assessed as transporter-mediated drug uptake measured for 2 mins at 37degC in presence of pyrilamine; assay type: ADME, cell-based
[5] = Substrate activity at PYSOCA in human CMEC/D3 cells assessed as transporter-mediated drug uptake measured for 2 mins at 37degC in presence of diphenhydramine; assay type: ADME, cell-based
Method in brief: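 Uptake by hCMEC/D3 cells was measured at various substrate concentrations, at 37 °C for 2 min, with or without diphenhydramine (100 µM). Data were analysed by Michaelis-Menten and Lineweaver-Burk plots using nonlinear least-squares regression (Eqs. 1 and 2). Mean ± S.E., n = 4.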

[6] = Substrate activity at PYSOCA in human CMEC/D3 cells assessed as transporter-mediated drug uptake measured for 2 mins at 37degC in presence of memantine; assay type: ADME, cell-based
[7] = Substrate activity at PYSOCA in human CMEC/D3 cells assessed as transporter-mediated drug uptake measured for 2 mins at 37degC in presence of tramadol; assay type: ADME, cell-based
[8] = Substrate activity at PYSOCA in human CMEC/D3 cells assessed as transporter-mediated drug uptake measured for 2 mins at 37degC in presence of clonidine; assay type: ADME, cell-based
[9] = Substrate activity at PYSOCA in human CMEC/D3 cells assessed as transporter-mediated drug uptake measured for 2 mins at 37degC in presence of varenicline; assay type: ADME, cell-based
[10] = Substrate activity at PYSOCA in human CMEC/D3 cells assessed as transporter-mediated drug uptake measured for 2 mins at 37degC in presence of TEA; assay type: ADME, cell-based
[11] = Substrate activity at PYSOCA in human CMEC/D3 cells assessed as transporter-mediated drug uptake measured for 2 mins at 37degC in presence of MPP+; assay type: ADME, cell-based
[12] = Substrate activity at PYSOCA in human CMEC/D3 cells assessed as transporter-mediated drug uptake measured for 2 mins at 37degC in presence of decynium-22; assay type: ADME, cell-based
[13] = Substrate activity at PYSOCA in human CMEC/D3 cells assessed as transporter-mediated drug uptake measured for 2 mins at 37degC in presence of L-carnitine; assay type: ADME, cell-based
[14] = Substrate activity at PYSOCA in human CMEC/D3 cells assessed as transporter-mediated drug uptake measured for 2 mins at 37degC in presence of choline; assay type: ADME, cell-based
[15] = target: Histone deacetylase (Homo sapiens) (UniProt Q13547+O15379+Q9UBN7+Q92769+Q9UQL6+Q8WUI4+Q9BY41+Q96DB2+P56524+Q9UKV0+Q969S8); conditions: at 10 µM

Question: For `COc1ccc(CN(CCN(C)C)c2ccc(C(=O)Nc3cc(-c4ccccc4)ccc3N)cn2)cc1`, which inhibition [1] is on record?
Answer: The inhibition was 14%.

Question: With `CC(=O)Nc1ccc(C(=O)Nc2ccccc2N)cc1` [TACEDINALINE] as the compound, how does the inhibition [1] read?
Answer: Its inhibition is 18%.

Question: And the CL [2]?
Answer: Its CL is 1.26 µL/min.

Question: What about the Activity [3] of the same compound?
Answer: The Activity was “Active”.

Question: What about the Activity [4] of the same compound?
Answer: The Activity was “Active”.

Question: And the Activity [5]?
Answer: The Activity was “Active”.

Question: What about the Activity [6] of the same compound?
Answer: Its Activity is “Active”.

Question: What about the Activity [7] of the same compound?
Answer: Its Activity is “Active”.

Question: What about the Activity [8] of the same compound?
Answer: Its Activity is “Active”.

Question: And the Activity [9]?
Answer: The Activity was “Active”.

Question: What about the Activity [10] of the same compound?
Answer: The Activity was “Active”.

Question: What about the Activity [11] of the same compound?
Answer: Its Activity is “Active”.

Question: And the Activity [12]?
Answer: Its Activity is “Active”.

Question: What about the Activity [13] of the same compound?
Answer: Its Activity is “Active”.

Question: And the Activity [14]?
Answer: The Activity was “Active”.

Question: What about the inhibition [15] of the same compound?
Answer: Its inhibition is “Active”.

Question: With `CC(/C=C/C(=O)NO)=C\[C@@H](C)C(=O)c1ccc(N(C)C)cc1` as the compound, how does the inhibition [1] read?
Answer: Its inhibition is 98%.

Question: For `COc1ccc(CN(CCN(C)C)c2ccc(C(=O)Nc3cc(Cl)ccc3N)cn2)cc1`, which inhibition [1] is on record?
Answer: Its inhibition is 7%.

Question: Which inhibition [1] does the source give for `COc1ccc(CN(CCN(C)C)c2ccc(C(=O)Nc3cc(-c4ccco4)ccc3N)cn2)cc1` here?
Answer: Its inhibition is 15%.

Question: Which inhibition [1] does the source give for `COc1ccc(CN(CCN(C)C)c2ccc(C(=O)Nc3cc(-c4cccs4)ccc3N)cn2)cc1` here?
Answer: Its inhibition is 15%.

Question: For `COc1ccc(CN(CCN(C)C)c2ccc(C(=O)Nc3cc(I)ccc3N)cn2)cc1`, which inhibition [1] is on record?
Answer: Its inhibition is 16%.

Question: Which inhibition [1] does the source give for `COc1ccc(CN(CCN(C)C)c2ccc(C(=O)Nc3cc(Br)ccc3N)cn2)cc1` here?
Answer: The inhibition was 21%.

From ChEMBL document CHEMBL4196230, “Design, Synthesis, and Blood-Brain Barrier Transport Study of Pyrilamine Derivatives as Histone Deacetylase Inhibitors” (ACS Med Chem Lett, 2018)
